Sampled rows, rich in hits. Any-hit rate of the full collection: about 2.3%.
TRPC4 agonist – opens the mouse TRPC4 cation channel | Q9QUQ5 | HEK293 TRPC4beta/mu-opioid, Fluo4 calcium fluorescence; stronger effect = higher value | B-score at 10 µM | actives 0.49% (n = 310,000);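 active means B-score above 5 SD of library B-scores, and initial fluorescence ratio not above library mean plus 5 SD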;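 further: positive B-score marks a calcium rise read as TRPC4 activation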
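system = HEK293 cells stably co-expressing mouse TRPC4beta and mu-opioid receptor | schedule = Fluo4 dye loading 45 min at room temperature, 110 s recording | measure = B-scored integrated calcium fluorescence ratio | signal = Fluo4 calcium-sensitive dye fluorescence, kinetic, 1 Hz baseline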
TRPC6 inhibitor – inhibitors of mouse TRPC6 channel. HEK293-TRPC6, membrane potential dye, ACh-evoked depolarization; stronger effect = lower value. AID 2553. B-score at 10 µM. actives 1.1% (n = 310,000). Q61143;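 active means B-score under library mean minus 3 SD, initial fluorescence not abnormally high, positive integrated signal ratio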;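 further: B-score derived from integrated fluorescence ratio over the kinetic read; more negative B-score means stronger inhibition of depolarization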
Target sequence (Q61143 whole entry, looked up): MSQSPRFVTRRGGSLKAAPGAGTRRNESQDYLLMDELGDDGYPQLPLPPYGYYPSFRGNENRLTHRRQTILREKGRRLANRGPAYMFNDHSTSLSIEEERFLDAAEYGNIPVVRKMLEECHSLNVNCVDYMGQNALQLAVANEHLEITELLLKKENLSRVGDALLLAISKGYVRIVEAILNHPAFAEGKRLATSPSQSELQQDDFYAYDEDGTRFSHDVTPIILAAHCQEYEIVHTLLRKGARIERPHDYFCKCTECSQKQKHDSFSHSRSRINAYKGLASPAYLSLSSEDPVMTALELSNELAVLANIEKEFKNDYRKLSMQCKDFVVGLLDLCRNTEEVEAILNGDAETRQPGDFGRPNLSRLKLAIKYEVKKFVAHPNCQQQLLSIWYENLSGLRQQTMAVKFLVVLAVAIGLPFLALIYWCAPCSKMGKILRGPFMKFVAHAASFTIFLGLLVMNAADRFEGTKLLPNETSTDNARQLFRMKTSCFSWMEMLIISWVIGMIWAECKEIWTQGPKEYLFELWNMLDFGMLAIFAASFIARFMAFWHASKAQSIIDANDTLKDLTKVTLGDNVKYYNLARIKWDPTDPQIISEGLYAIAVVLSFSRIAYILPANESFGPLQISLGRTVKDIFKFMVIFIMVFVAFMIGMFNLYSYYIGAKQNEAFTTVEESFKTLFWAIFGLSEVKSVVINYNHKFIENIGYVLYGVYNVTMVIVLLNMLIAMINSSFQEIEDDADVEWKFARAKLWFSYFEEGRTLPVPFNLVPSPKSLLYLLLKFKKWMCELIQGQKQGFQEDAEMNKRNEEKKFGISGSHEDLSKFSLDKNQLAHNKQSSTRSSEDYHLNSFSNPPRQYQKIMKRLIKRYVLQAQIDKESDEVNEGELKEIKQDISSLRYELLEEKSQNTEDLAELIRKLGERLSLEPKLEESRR
TRPC6 act – activates the mouse TRPC6 cation channel. actives 0.13% (n = 310,000). B-score at 10 µM. Q61143. HEK293-TRPC6 membrane potential dye fluorescence; stronger effect = higher value;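 active means B-score of the integrated fluorescence ratio above library mean plus 3 SD, and starting fluorescence ratio within library mean plus 5 SD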;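 further: higher score means more depolarization so channel activation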
TRPC4 PAM – allosteric potentiators of mouse TRPC4 channel; Q9QUQ5; HEK293 TRPC4beta/mu-opioid, DAMGO EC20, Fluo-4 Ca2+ flux; stronger effect = higher value; B-score at 10 µM; actives 0.42% (n = 310,000); AID 2227;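 active means B-score of calcium response area above 5 SD of library B-scores, with initial fluorescence ratio within 5 SD of library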
TRPC4 inh – TRPC4 (mouse) channel inhibition; Q9QUQ5; HEK293 TRPC4beta/mu-opioid, DAMGO-evoked Fluo4 calcium flux; stronger effect = lower value; B-score at 10 µM; actives 0.39% (n = 300,000); AID 2247;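 active means B-score over 3 SD under the library average, no early fluorescence shift, positive overall ratio signal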
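Test system – stable TRPC4beta/mu-opioid receptor HEK293 cells · Probe or stimulus – DAMGO, a submaximal dose followed by a maximal one · Dosing – one concentration per compound · Signal – Fluo4 calcium fluorescence by kinetic imaging, 5 s 1 Hz baseline · Evaluation – per-well B score of integrated baseline-normalized Fluo4 ratio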
TRPC4 spec 2 – second check of whether TRPC6 inhibitors also affect mouse TRPC4 | shares compounds with TRPC6 inhibitor | HEK293 TRPC4/MOR, membrane potential dye fluorescence; channel activated by saturating DAMGO dose | inhibition, % at 10 µM | actives 42% (n = 920) | AID 2776;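 active means compounds whose fluorescence signal differed from control wells by over 3 SD, either direction, in both duplicate plates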
TRPC4 spec – tests whether TRPC6 inhibitors also affect mouse TRPC4 | HEK293 TRPC4/mu-opioid, membrane potential fluorescence | shares compounds with TRPC6 inhibitor | actives 61% (n = 920) | activity change, negative = inhibition, % at 10 µM;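 active means rise or fall in signal beyond 3 SD of buffer-only wells in both replicate plates, either sign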;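 further: integrated kinetic ratio of fluorescence range over baseline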
HEK293 MPD ctr 2-1 – second counter-screen for TRPC6 inhibitors: parental HEK293 cells | shares compounds with TRPC6 inhibitor | parental HEK293 membrane potential dye fluorescence; maximal acetylcholine challenge after compound addition | signal change vs control, % at 10 µM | actives 31% (n = 920) | AID 2779;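 active means membrane potential signal moving either way by over 3 SD of the maximum-effect control, in both duplicate plates, meaning non-specific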
HEK293 MPD ctr-1 – parental HEK293 nonspecific activity of TRPC6 inhibitors | shares compounds with TRPC6 inhibitor | parental HEK293 membrane potential dye fluorescence | membrane potential signal change, % at 10 µM | actives 60% (n = 920) | AID 2780;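 active means membrane potential signal shifting up or down by more than 3 SD of buffer-only wells, on both duplicate plates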
HEK293 MPD ctr-2 – checks TRPC6 modulator effects in parental HEK293 cells. shares compounds with TRPC6 inhibitor. membrane potential dye fluorescence. membrane potential signal change, % at 10 µM. actives 51% (n = 2,400). AID 488924;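 active means membrane potential signal moves up or down beyond 5 SD from buffer-only wells, on both duplicate plates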
HEK293 MPD ctr 2-2 – parental HEK293 nonspecific activity of TRPC6 modulators, second screen; inhibition, % at 10 µM; shares compounds with TRPC6 inhibitor; membrane potential dye fluorescence; after compound, maximal acetylcholine stimulation; actives 14% (n = 2,400);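 active means membrane potential signal drops by more than 5 SD from the mean control signal, in both duplicate plates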
TRPC4/MOR mod – mouse TRPC4 off-target activity of TRPC6 modulators; shares compounds with TRPC6 inhibitor; HEK293 TRPC4/mu-opioid, membrane potential fluorescence; percent change from control (negative = decrease, positive = increase), % at 10 µM; actives 69% (n = 2,400); AID 488927;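 active means membrane potential signal moved up or down beyond 5 SD of buffer control wells, in both duplicate plates, actives on both sides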
TRPC4/MOR inh 2 – second check of whether TRPC6 modulators also affect mouse TRPC4. HEK293 TRPC4/mu-opioid, membrane potential dye fluorescence; stimulated with maximal-effect DAMGO. actives 55% (n = 2,400). inhibition, % at 10 µM. shares compounds with TRPC6 inhibitor. AID 488928;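 active means drop in membrane potential signal beyond 5 SD of the control wells in both duplicate plates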;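 further: TRPC4 counter screen for TRPC6 hits run under conditions tuned for TRPC6 not TRPC4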
TRPC6 inh conf – mouse TRPC6 inhibitor confirmation; shares compounds with TRPC6 inhibitor; HEK293-TRPC6, membrane potential dye, ACh-evoked depolarization; inhibition, % at 10 µM; actives 43% (n = 3,300);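 active means fluorescence ratio falls more than 5 SD below the full-stimulation control mean, in both duplicate runs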;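 further: integrated fluorescence ratio of peak minus minimum over baseline after agonist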
TRPC6 act conf – confirmation of mouse TRPC6 activators; HEK293-TRPC6 membrane potential dye fluorescence, FDSS; shares compounds with TRPC6 inhibitor; activation, % at 10 µM; actives 11% (n = 2,800); AID 488961;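 active means ratio signal rise beyond 5 SD above unstimulated control wells' mean, seen in both duplicate runs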
Hits are given with their value; n = inactive; x = no result shown.

SMILES	TRPC4 agonist	TRPC6 inhibitor	TRPC6 act	TRPC4 PAM	TRPC4 inh	HEK293 MPD ctr-2	HEK293 MPD ctr 2-2	TRPC4/MOR mod	TRPC4/MOR inh 2	TRPC6 inh conf	TRPC6 act conf	others
COc1ccc(N(CC(=O)N2CCc3ccccc32)S(=O)(=O)c2c(C)n[nH]c2C)cc1	n	n	n	n	n	x	x	x	x	x	x
COc1cc(NC(N)=S)c(OC)cc1Cl	n	n	n	n	n	x	x	x	x	x	x
CCn1cc(C(=O)OCc2ccccc2)c(=O)c2ccc(C)nc21	n	-6	n	n	n	-308%	n	-50%	48%	n	n
Cn1c(-c2ccc3c(c2)OCO3)cnc1NCc1cccc(Cl)c1	n	-7.9	n	n	n	x	x	x	x	n	n	TRPC4 spec 2=46%;TRPC4 spec=n;HEK293 MPD ctr 2-1=n;HEK293 MPD ctr-1=n
OCCN=c1cc(-c2ccccc2)oc2ccc(Cl)cc12	n	-8.8	n	n	n	x	x	x	x	55%	n	TRPC4 spec 2=67%;TRPC4 spec=-28%;HEK293 MPD ctr 2-1=n;HEK293 MPD ctr-1=-356%
CCN(CC)C1CCN(C(=O)CCc2nnc(CCCCc3ccccc3)o2)C1 (stereo not drawn)	n	-5.18	n	n	n	n	n	n	n	n	n
CCN1CCN(c2nc3c(C)cccn3c(=O)c2/C=C(\C#N)S(=O)(=O)c2ccc(C)cc2)CC1	n	-5.1	n	n	n	-77%	n	-22%	96%	n	n
OCCCCCN=c1cc(-c2ccccc2)oc2ccc(Cl)cc12	n	-8	n	n	n	x	x	x	x	74%	n	TRPC4 spec 2=57%;TRPC4 spec=-26%;HEK293 MPD ctr 2-1=31%;HEK293 MPD ctr-1=-432%
O=C(NCCS(=O)(=O)N1CCN(c2ccccc2)CC1)C1CC1	n	n	n	n	n	x	x	x	x	x	x
CCC(C)NS(=O)(=O)c1ccc(NC(=O)Cc2ccc(OC)cc2)cc1 (stereo not drawn)	n	n	n	n	n	x	x	x	x	x	x
COc1ccccc1CNC(=O)C(NC(=O)c1ccccc1C)C(C)C (stereo not drawn)	n	n	n	n	n	x	x	x	x	x	x
O=C(C1CCCN(Cc2ccc(F)cc2)C1)N1CCCCC1 (stereo not drawn)	n	n	n	n	n	x	x	x	x	x	x
COc1ccc(C(=O)N(C)c2ccccc2C(=O)NCCc2ccccc2)cc1	n	n	n	n	n	x	x	x	x	x	x
CC1(C)SC2c3ccccc3C(=O)N2[C@@H]1C(=O)NCCCN1CCOCC1 (stereo partly drawn)	n	-5.1	n	n	n	n	n	11%	n	n	x
CC(C)=Cc1oc2ccc([N+](=O)[O-])cc2c1N1CCOCC1	n	n	n	n	n	x	x	x	x	x	x
Cc1ccc2cc(CN(CCN3CCCC3)C(=O)Nc3ccc(F)cc3)c(=O)[nH]c2c1C	n	n	n	n	n	x	x	x	x	x	x
CC(OC(=O)c1cccc(S(=O)(=O)N(C)C)c1)C(=O)NCc1ccc2c(c1)OCO2 (stereo not drawn)	n	n	n	n	n	x	x	x	x	x	x
C=C(C)CC1(NC(C)c2ccccc2)CCCCC1 (stereo not drawn)	n	-5.1	n	n	n	n	n	24%	n	n	n
Cc1ccn2c(Nc3ccccc3C)c(-c3ccccn3)nc2c1	n	-5.7	n	n	n	-130%	n	-27%	81%	n	n
CCCCOc1ccc(C(=O)OC(C)CN(C)C)cc1 (stereo not drawn)	n	n	12	n	n	218%	n	35%	34%	n	102%
O=C(OCc1ccccc1)C1=NNC2C(=O)N(c3ccc(Br)cc3)C(=O)C12 (stereo not drawn)	n	n	n	n	n	x	x	x	x	x	x
Cc1cccc(Oc2sc(C(=O)c3ccccc3)c(N)c2C#N)c1C	n	n	n	n	n	x	x	x	x	x	x
Cc1ccc(Nc2nc(N)c3ccccc3n2)cc1C	n	-12	n	n	n	-94%	65%	-36%	78%	66%	n
CCOC(=O)c1cnc2c(C(=O)OC)cccc2c1NCCN1CCOCC1	n	-5	n	n	n	137%	n	20%	47%	48%	x
Cc1cccc(C)c1Nc1c(-c2ccc(N3CCOCC3)cc2)nc2cnccn12	n	-8.3	n	n	n	-236%	n	-42%	92%	75%	n
SMILES	TRPC4 agonist	TRPC6 inhibitor	TRPC6 act	TRPC4 PAM	TRPC4 inh	HEK293 MPD ctr-2	HEK293 MPD ctr 2-2	TRPC4/MOR mod	TRPC4/MOR inh 2	TRPC6 inh conf	TRPC6 act conf	others
CCN1CCC(NC(=O)Nc2ccc(F)cc2)CC1	n	n	n	n	n	x	x	x	x	x	x
CCOc1ccc(S(=O)(=O)N2CCCCC2)cc1NC(=O)C1CSC2(C)CCC(=O)N12 (stereo not drawn)	n	-8.3	12	n	n	152%	n	33%	n	68%	106%
COC(=O)c1ccsc1NC(=O)CN1CCN(Cc2ccc3c(c2)OCO3)CC1	n	-6.7	n	n	n	x	x	x	x	n	x	TRPC4 spec 2=n;TRPC4 spec=19%;HEK293 MPD ctr 2-1=389%;HEK293 MPD ctr-1=16%
C=CCNCc1ccc(C(=O)NCCCCCCC)cc1[N+](=O)[O-]	n	-7	n	n	x	x	x	x	x	n	n	TRPC4 spec 2=75%;TRPC4 spec=-11%;HEK293 MPD ctr 2-1=n;HEK293 MPD ctr-1=-160%
Cc1cc(N2CCOCC2)c2c(N)cc(C)c(C)c2n1	n	-11	n	n	n	-357%	87%	-54%	54%	58%	n
Cc1cc(N2CCN(c3ccc([N+](=O)[O-])c4cccnc34)CC2)c2ccccc2n1	n	n	n	n	n	x	x	x	x	x	x
Cc1nc2ccc(NC(=O)c3ccc(Cl)c(S(=O)(=O)N(C)c4ccccc4)c3)cc2s1	n	-5.1	n	n	n	n	n	-26%	n	n	n
COC(=O)c1ccccc1NC(=O)CN1CCCCC1	n	n	n	n	n	x	x	x	x	x	x
Nc1c2c(nc3ccccc13)N(c1ccccc1)CC2	n	-7.96	n	n	-6	-129.5%	n	-40.5%	85.0%	47.5%	n
O=C1Nc2ccccc2/C1=N\N=C\C1=C(N2CCOCC2)C(=C\c2ccccc2)/CC1	n	-9.5	n	n	n	x	x	x	x	90%	n	TRPC4 spec 2=33%;TRPC4 spec=-29%;HEK293 MPD ctr 2-1=-22%;HEK293 MPD ctr-1=-326%
CNCc1ccccc1Sc1ccc(OC)cc1	n	n	n	n	n	x	x	x	x	x	x

Screening results (PubChem BioAssay)
